From ChEMBL document CHEMBL3779826, “Converting maslinic acid into an effective inhibitor of acylcholinesterases” (Eur J Med Chem, 2015)

Key:
Cholinesterase = Cholinesterase (Equus caballus, UniProt P81908); assay: Inhibition of equine serum BChE using butyrylthiocholine iodide as substrate preincubated for 20mins before the addition of substrate by Ellman's method; conditions: for Ki: read-out: Ki
Acetylcholinesterase = Acetylcholinesterase (Electrophorus electricus, UniProt O42275); assay: Inhibition of Electrophorus electricus AChE using acetylthiocholine iodide as substrate preincubated for 20mins before the addition of substrate by Ellman's method; conditions: for Ki: read-out: Ki
[1] = molecular target: Carbonic anhydrase 2 (Bos taurus) (UniProt P00921); assay: Inhibition of bovine erythrocte carbonic anhydrase 2 at 5 uM
Candida antarctica [2] = assay: Inhibition of Candida antarctica lipase at 5 uM using 4-NA as substrate preincubated for 20 mins before the addition of substrate
Procedure, shortened: (§1)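 Candida antarctica lipase in 50 mM Tris-HCl pH 8.0 was preincubated with compound at 37 °C for 20 min. Reaction started with 4-NA ([…] as added). Absorbance at 415 nm was read kinetically at 37 °C for 10 min at 1-min intervals. Relative inhibition was taken as the ratio of linear-range slopes, compound over blank.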

[3] = molecular target: Cholinesterase (Equus caballus) (UniProt P81908); assay: Inhibition of equine serum BChE at 5 uM using butyrylthiocholine iodide as substrate preincubated for 20mins before the addition of substrate by Ellman's method
Procedure, shortened: (§2)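 Ellman assay: enzyme in Tris-HCl pH 8.0 with NaN3, plus DTNB (3 mM stock with NaCl and MgCl2), was preincubated with compound at 30 °C for 20 min. Thiocholine substrate was then added and absorbance at 415 nm recorded at 30 °C for 30 min at 1-min intervals, in triplicate. Residual DMSO below 0.5%.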

[4] = molecular target: Acetylcholinesterase (Electrophorus electricus) (UniProt O42275); assay: Inhibition of Electrophorus electricus AChE at 5 uM using acetylthiocholine iodide as substrate preincubated for 20mins before the addition of substrate by Ellman's method; procedure, shortened: as §2
[5] = molecular target: Carbonic anhydrase 2 (Bos taurus) (UniProt P00921); assay: Inhibition of bovine erythrocte carbonic anhydrase 2 at 40 uM
[6] = molecular target: Cholinesterase (Equus caballus) (UniProt P81908); assay: Inhibition of equine serum BChE at 40 uM using butyrylthiocholine iodide as substrate preincubated for 20mins before the addition of substrate by Ellman's method; procedure, shortened: as §2
[7] = molecular target: Acetylcholinesterase (Electrophorus electricus) (UniProt O42275); assay: Mixed type inhibition of Electrophorus electricus AChE by Lineweaver-Burk plot analysis
Procedure, shortened: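 Ellman kinetics at 30 °C in pH 8.0 Tris-HCl with DTNB. Enzyme plus inhibitor (3 concentrations and a water blank) was preincubated for 20 min, then ATChI was added at 0.9375, 0.625, 0.325 or 0.1875 mM. A415 was read every minute for 30 min, in triplicate. Mode, Ki and Ki' came from Lineweaver-Burk, Dixon and Cornish-Bowden plots.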

[8] = molecular target: Acetylcholinesterase (Electrophorus electricus) (UniProt O42275); conditions: 40 uM
Candida antarctica [9] = assay: Inhibition of Candida antarctica lipase at 40 uM using 4-NA as substrate preincubated for 20 mins before the addition of substrate
Procedure, shortened: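 Candida antarctica lipase (stock 2.003 U/ml) in 50 mM Tris-HCl pH 8.0, preincubated with compound at 37 °C for 20 min. Reaction started with 4-NA; absorbance at 415 nm followed at 37 °C for 10 min at 1 min intervals. Relative inhibition taken as the ratio of linear-range slopes, compound over blank.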

[10] = molecular target: Cholinesterase (Equus caballus) (UniProt P81908); assay: Inhibition of equine serum BChE at 10 uM using butyrylthiocholine iodide as substrate preincubated for 20mins before the addition of substrate by Ellman's method; procedure, shortened: as §2
[11] = molecular target: Acetylcholinesterase (Electrophorus electricus) (UniProt O42275); conditions: 10 uM
[12] = molecular target: Carbonic anhydrase 2 (Bos taurus) (UniProt P00921); assay: Inhibition of bovine erythrocte carbonic anhydrase 2 at 10 uM
Candida antarctica [13] = assay: Inhibition of Candida antarctica lipase at 10 uM using 4-NA as substrate preincubated for 20 mins before the addition of substrate; procedure, shortened: as §1
Candida antarctica [14] = assay: Inhibition of Candida antarctica lipase at 3 uM using 4-NA as substrate preincubated for 20 mins before the addition of substrate; procedure, shortened: as §1
[15] = molecular target: Acetylcholinesterase (Electrophorus electricus) (UniProt O42275); assay: Inhibition of Electrophorus electricus AChE at 3 uM using acetylthiocholine iodide as substrate preincubated for 20mins before the addition of substrate by Ellman's method; procedure, shortened: as §2
[16] = molecular target: Cholinesterase (Equus caballus) (UniProt P81908); assay: Inhibition of equine serum BChE at 3 uM using butyrylthiocholine iodide as substrate preincubated for 20mins before the addition of substrate by Ellman's method; procedure, shortened: as §2
[17] = molecular target: Carbonic anhydrase 2 (Bos taurus) (UniProt P00921); assay: Inhibition of bovine erythrocte carbonic anhydrase 2 at 3 uM
[18] = molecular target: Cholinesterase (Equus caballus) (UniProt P81908); assay: Mixed type inhibition of equine serum BChE by Lineweaver-Burk plot analysis
[19] = Cytotoxic activity against mouse NIH/3T3 cells by SRB assay; type: cell-based; conditions: NIH3T3
Procedure, shortened: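 Mouse embryonic fibroblasts grown as monolayers in RPMI 1640 with 10% heat-inactivated FBS and penicillin/streptomycin at 37 °C under 5% CO2. Cytotoxicity read by photometric sulforhodamine-B microculture colorimetric assay, reported as IC50.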

Sequence of Carbonic anhydrase 2 (Bos taurus) (P00921 2-260 limits assumed): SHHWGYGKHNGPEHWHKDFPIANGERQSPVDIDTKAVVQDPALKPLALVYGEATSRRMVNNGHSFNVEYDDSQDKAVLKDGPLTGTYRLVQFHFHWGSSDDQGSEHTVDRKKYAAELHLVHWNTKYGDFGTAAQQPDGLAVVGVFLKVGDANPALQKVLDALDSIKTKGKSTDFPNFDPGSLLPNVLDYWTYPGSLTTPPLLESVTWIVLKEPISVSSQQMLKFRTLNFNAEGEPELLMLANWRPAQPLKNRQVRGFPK
Sequence of Acetylcholinesterase (Electrophorus electricus) (O42275 24-633 limits assumed): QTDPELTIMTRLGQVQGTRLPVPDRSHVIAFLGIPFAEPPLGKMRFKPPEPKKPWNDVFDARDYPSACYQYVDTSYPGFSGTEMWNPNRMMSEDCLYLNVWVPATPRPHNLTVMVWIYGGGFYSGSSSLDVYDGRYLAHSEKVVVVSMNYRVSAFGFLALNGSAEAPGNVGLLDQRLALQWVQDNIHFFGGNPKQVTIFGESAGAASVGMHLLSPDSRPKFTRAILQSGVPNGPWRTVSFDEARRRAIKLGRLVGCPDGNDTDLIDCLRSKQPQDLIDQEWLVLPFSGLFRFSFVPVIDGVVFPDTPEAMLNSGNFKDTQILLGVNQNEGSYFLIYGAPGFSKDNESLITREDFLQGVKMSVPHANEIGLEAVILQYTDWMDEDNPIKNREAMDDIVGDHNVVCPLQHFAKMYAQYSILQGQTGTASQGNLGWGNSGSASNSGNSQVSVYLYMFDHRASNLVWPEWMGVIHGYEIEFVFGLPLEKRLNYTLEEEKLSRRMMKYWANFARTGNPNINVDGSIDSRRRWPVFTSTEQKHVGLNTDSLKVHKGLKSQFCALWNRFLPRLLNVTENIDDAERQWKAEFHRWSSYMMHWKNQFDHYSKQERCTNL
Sequence of Cholinesterase (Equus caballus) (P81908 whole entry): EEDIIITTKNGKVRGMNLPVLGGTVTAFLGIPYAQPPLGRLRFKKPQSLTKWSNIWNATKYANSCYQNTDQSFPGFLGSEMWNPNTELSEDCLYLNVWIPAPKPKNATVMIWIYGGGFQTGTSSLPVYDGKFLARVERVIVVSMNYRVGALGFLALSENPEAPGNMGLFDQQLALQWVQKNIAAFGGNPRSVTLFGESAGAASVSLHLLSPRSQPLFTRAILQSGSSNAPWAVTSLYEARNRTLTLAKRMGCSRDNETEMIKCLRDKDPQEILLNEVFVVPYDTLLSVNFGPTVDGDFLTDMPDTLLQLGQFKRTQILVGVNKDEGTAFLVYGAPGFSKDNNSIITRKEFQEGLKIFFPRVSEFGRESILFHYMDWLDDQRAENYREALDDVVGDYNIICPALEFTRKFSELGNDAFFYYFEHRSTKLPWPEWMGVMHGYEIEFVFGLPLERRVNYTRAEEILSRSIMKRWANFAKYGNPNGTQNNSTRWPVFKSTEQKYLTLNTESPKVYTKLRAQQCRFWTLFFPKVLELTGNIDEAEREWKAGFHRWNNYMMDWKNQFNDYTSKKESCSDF
Sequence of Cholinesterase (P81908 whole entry): as above
Sequence of Acetylcholinesterase (O42275 whole entry): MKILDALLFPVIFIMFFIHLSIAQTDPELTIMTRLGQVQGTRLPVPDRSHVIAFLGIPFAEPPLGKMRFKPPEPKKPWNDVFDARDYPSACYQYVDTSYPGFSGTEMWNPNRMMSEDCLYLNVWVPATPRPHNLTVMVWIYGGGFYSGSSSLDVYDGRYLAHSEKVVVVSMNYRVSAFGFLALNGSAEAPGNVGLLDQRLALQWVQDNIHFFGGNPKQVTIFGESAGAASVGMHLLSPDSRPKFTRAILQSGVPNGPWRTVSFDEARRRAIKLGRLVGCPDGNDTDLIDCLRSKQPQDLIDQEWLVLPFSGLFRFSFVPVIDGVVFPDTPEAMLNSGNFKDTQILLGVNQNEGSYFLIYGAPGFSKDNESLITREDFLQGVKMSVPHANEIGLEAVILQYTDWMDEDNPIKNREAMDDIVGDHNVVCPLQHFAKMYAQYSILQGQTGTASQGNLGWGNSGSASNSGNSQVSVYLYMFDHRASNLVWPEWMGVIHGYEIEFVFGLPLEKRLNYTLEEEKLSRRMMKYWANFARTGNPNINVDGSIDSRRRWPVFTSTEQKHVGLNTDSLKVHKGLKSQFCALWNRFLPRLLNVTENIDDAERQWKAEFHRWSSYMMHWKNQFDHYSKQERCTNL

CC1(C)CC[C@]2(C(=O)OCCCCCl)CC[C@]3(C)C(=CC[C@@H]4[C@@]5(C)C[C@@H](O)[C@H](O)C(C)(C)[C@@H]5CC[C@]43C)[C@@H]2C1
Ki (Cholinesterase): > 10 µM | IC50 (Acetylcholinesterase): 10.5 µM | Ki (Acetylcholinesterase): 1.68 µM | inhibition [1]: 0% | inhibition (Candida antarctica [2]): 0% | inhibition [3]: 0% | inhibition [4]: 79%

CC1(C)CC[C@]2(C(=O)OC/C=C\CCl)CC[C@]3(C)C(=CC[C@@H]4[C@@]5(C)C[C@@H](O)[C@H](O)C(C)(C)[C@@H]5CC[C@]43C)[C@@H]2C1
Ki (Cholinesterase): > 80 µM | IC50 (Acetylcholinesterase): 17.6 µM | Ki (Acetylcholinesterase): 22.5 µM | inhibition [5]: 1% | inhibition [6]: 7% | Kiuc [7]: 9.38 µM | inhibition [8]: 79% | inhibition (Candida antarctica [9]): 0%

CC1(C)CC[C@]2(C(=O)OCCCI)CC[C@]3(C)C(=CC[C@@H]4[C@@]5(C)C[C@@H](O)[C@H](O)C(C)(C)[C@@H]5CC[C@]43C)[C@@H]2C1
Ki (Cholinesterase): > 20 µM | IC50 (Acetylcholinesterase): 10.3 µM | Ki (Acetylcholinesterase): 6.01 µM | inhibition [10]: 0% | inhibition [11]: 51% | inhibition [12]: 6% | Kiuc [7]: 13.4 µM | inhibition (Candida antarctica [13]): 0%

CCCCCCOC(=O)[C@]12CCC(C)(C)C[C@H]1C1=CC[C@@H]3[C@@]4(C)C[C@@H](O)[C@H](O)C(C)(C)[C@@H]4CC[C@@]3(C)[C@]1(C)CC2
Ki (Cholinesterase): > 6 µM | inhibition (Candida antarctica [14]): 0% | IC50 (Acetylcholinesterase): 4.38 µM | Ki (Acetylcholinesterase): 4.78 µM | inhibition [15]: 62% | inhibition [16]: 0% | Kiuc [7]: 5.11 µM | inhibition [17]: 0%

CCCOC(=O)[C@]12CCC(C)(C)C[C@H]1C1=CC[C@@H]3[C@@]4(C)C[C@@H](O)[C@H](O)C(C)(C)[C@@H]4CC[C@@]3(C)[C@]1(C)CC2
Ki (Cholinesterase): > 6 µM | inhibition (Candida antarctica [14]): 0% | IC50 (Acetylcholinesterase): 8.76 µM | Ki (Acetylcholinesterase): 16.9 µM | inhibition [15]: 56% | inhibition [16]: 0% | Kiuc [7]: 15.4 µM | inhibition [17]: 0%

CC1(C)CC[C@]2(C(=O)O)CC[C@]3(C)C(=CC[C@@H]4[C@@]5(C)C[C@H](O)[C@H](O)C(C)(C)[C@@H]5CC[C@]43C)[C@@H]2C1 [AUGUSTIC ACID]
IC50 (Cholinesterase): 16.6 µM | Ki (Cholinesterase): 35.6 µM | Ki (Acetylcholinesterase): > 30 µM | Kiuc [18]: 10.6 µM

CC1(C)CC[C@]2(C(=O)OCc3ccc(Cl)cc3Cl)CC[C@]3(C)C(=CC[C@@H]4[C@@]5(C)C[C@@H](O)[C@H](O)C(C)(C)[C@@H]5CC[C@]43C)[C@@H]2C1
Ki (Cholinesterase): > 6 µM | inhibition (Candida antarctica [14]): 0% | IC50 (Acetylcholinesterase): 4.63 µM | Ki (Acetylcholinesterase): 2.03 µM | inhibition [15]: 43% | inhibition [16]: 0% | Kiuc [7]: 9.24 µM | IC50 [19]: 17.3 µM | inhibition [17]: 0%

CC1(C)CC[C@]2(C(=O)O)CC[C@]3(C)C(=CC[C@@H]4[C@@]5(C)C[C@@H](O)[C@H](O)C(C)(C)[C@@H]5CC[C@]43C)[C@@H]2C1 [MASLINIC ACID]
Ki (Cholinesterase): > 100 µM | Ki (Acetylcholinesterase): > 100 µM | IC50 [19]: 16.6 µM

CC1(C)CC[C@]2(C(=O)OCCCBr)CC[C@]3(C)C(=CC[C@@H]4[C@@]5(C)C[C@@H](O)[C@H](O)C(C)(C)[C@@H]5CC[C@]43C)[C@@H]2C1
Ki (Cholinesterase): > 80 µM | IC50 (Acetylcholinesterase): 31.2 µM | Ki (Acetylcholinesterase): 34.9 µM | inhibition [5]: 1% | inhibition [6]: 16% | Kiuc [7]: 24.4 µM | inhibition [8]: 39% | inhibition (Candida antarctica [9]): 18%
